Bioassay records from PubChem BioAssay.
Hits are enriched below; roughly 1.8% of the tested compounds scored in any of these assays.
Scp1 inh = blocks human Scp-1 phosphatase activity; Recombinant Scp1, phosphopeptide, malachite green phosphate absorbance; inhibition, % at 20 µM; 0.88% of 340,000 active; AID 493091;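 active means inhibition above about 50% at 20 µM, limit read from the data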;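 further: plate controls were DMSO wells with enzyme for no effect and wells lacking enzyme for full effect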
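Material: truncated SCP-1 phosphatase (76-261aa) / Buffer or medium: 50 mM Tris acetate pH 5.5, 0.005% Tween-20, 10 mM MgCl2 / Compound dosing: one concentration, 20 µM, with 1.0% DMSO / Incubation: 45 min room-temperature reaction, 5 min colour, 30 min stabiliser / Detection: colorimetric free-phosphate detection, absorbance 630 nm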
STEP block = inhibitors of human striatal-enriched phosphatase STEP. P54829. recombinant STEP, OMFP fluorogenic substrate, fluorescence. inhibition, % at 20 µM. 0.25% of 360,000 active. AID 588621;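 active means inhibition at 20 µM, scaled per plate between control wells, above about 37%, limit read from the data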;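 further: 0% = DMSO with enzyme and substrate and 100% = substrate only without enzyme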
Target sequence (P54829 whole entry, looked up): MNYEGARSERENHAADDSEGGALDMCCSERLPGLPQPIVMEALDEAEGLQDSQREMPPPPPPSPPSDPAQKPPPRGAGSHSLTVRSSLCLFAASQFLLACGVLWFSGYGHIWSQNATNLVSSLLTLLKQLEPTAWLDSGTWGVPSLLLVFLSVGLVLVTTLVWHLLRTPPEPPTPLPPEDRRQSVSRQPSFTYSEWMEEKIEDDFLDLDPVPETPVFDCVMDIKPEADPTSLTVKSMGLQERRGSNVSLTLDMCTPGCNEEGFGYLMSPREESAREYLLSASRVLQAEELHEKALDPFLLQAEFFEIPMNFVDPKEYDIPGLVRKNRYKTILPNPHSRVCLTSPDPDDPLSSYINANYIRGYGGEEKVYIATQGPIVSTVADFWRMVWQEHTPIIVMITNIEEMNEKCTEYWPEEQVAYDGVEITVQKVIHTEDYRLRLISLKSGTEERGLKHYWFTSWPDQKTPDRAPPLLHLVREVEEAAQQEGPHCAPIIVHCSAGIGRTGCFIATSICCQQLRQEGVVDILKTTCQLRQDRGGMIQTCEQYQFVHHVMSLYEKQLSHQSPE
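System: STEP (striatal-enriched tyrosine phosphatase) enzyme, cell-free; medium: Bis-Tris pH 6.0 buffer with DTT, detergent; dosing: 20 µM, 1% DMSO; times: reaction 20 min, ambient temperature; detection: fluorescence, 480/540 nm; read-out basis: normalized % inhibition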
HKDC1 inh = HKDC1 (human) hexokinase inhibition. inhibition, % at 20 µM. Q2TB90. AID 493160. 0.16% of 340,000 active. recombinant HKDC1, G6PDH/diaphorase resazurin coupled fluorescence;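 active means inhibition above about 35% when tested at 20 µM, limit read from the data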;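 further: plate controls were DMSO wells with enzyme for no effect and DMSO wells lacking enzyme for full effect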
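Test system: recombinant HKDC1 (HK5) hexokinase enzyme, produced in-house; Amount: enzyme 5 µg/mL final; Buffer or medium: Tris pH 8.0 buffer with MgCl2, Tween-20, BSA, BME; Reagent: glucose and ATP substrates; Doses: 20 µM test compound, 1% DMSO; Incubation: 90 min reaction incubation at room temperature, dark; Detection: resorufin fluorescence at 613 nm.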
SUMO1 PPI mod = alters human SUMO1 binding to SIM partners; P63165; SUMO1 binding to a labelled peptide, TR-FRET, 1 h; 0.33% of 360,000 active; AID 602429; inhibition, % at 20 µM; in the data active means inhibition above about 37%
LMPTP inh = LMPTP (human) inhibition | P24666 | recombinant LMPTP-A, OMFP fluorogenic substrate, fluorescence intensity | inhibition, % at 20 µM | 0.22% of 360,000 active | AID 651560;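 active means compounds that cut the enzyme signal by at least half of the control window in the single-dose screen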;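 further: plate controls were DMSO wells with enzyme plus substrate for no effect and substrate without enzyme for full effect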
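Assay system: LMPTP-A enzyme. Input: 0.625 nM LMPTP-A final. Probe or stimulus: 400 µM OMFP. Compound dosing: single 20 µM dose. Schedule: 50 min dark incubation at room temperature. Detection: fluorescence intensity of OMFP turnover product. Read-out: percent inhibition versus substrate-only and uninhibited controls. Benchmarks: no-enzyme low control, uninhibited high control.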
DNMT1 block = DNMT1 (human) enzyme inhibition; inhibition (reported as % activation of signal), % at 10 µM; AID 588458; DNMT1 molecular beacon, Hinp1I cleavage, fluorescence; 0.83% of 360,000 active; in the data active means inhibition above about 50%
Scp1 confirm = confirmation of human Scp-1 phosphatase inhibitors; 61% of 2,500 active; shares compounds with Scp1 inh; inhibition, % at 20 µM; recombinant SCP-1 catalytic domain, phosphate release, malachite green absorbance;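 further: plate controls were DMSO with enzyme for no effect and buffer wells lacking enzyme for full effect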
MG interference = interferes with malachite green readout, flagging false Scp-1 hits; apparent inhibition (interference), % at 20 µM; AID 540313; shares compounds with Scp1 inh; 2,500 tested, under 10 active; Colorimetric interference counterscreen, malachite green absorbance 630 nm;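 further: compounds added after enzyme reaction finished so only phosphate colour detection is probed; plate controls were DMSO wells with completed Scp-1 reaction for no effect and substrate wells lacking enzyme for full effect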
Scp-1 Tm shift = binds human Scp-1, shifting its melting temperature | shares compounds with Scp1 inh | AID 540329 | Recombinant SCP1, Sypro Orange thermal shift Tm | 25% of 1,500 active | thermal shift relative to vanadate control, % at 40 µM;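 active means substances whose mean melting-temperature shift, as a percentage of the reference inhibitor's shift, reaches about 5.3%, limit read from the data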;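 further: 0% = Tm of DMSO wells and 100% = Tm with sodium orthovanadate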
DNMT1 confirm = confirmation of human DNMT1 inhibitors. inhibition, % at 10 µM. 8% of 2,300 active. DNMT1 molecular beacon HinP1I cleavage, fluorescence. shares compounds with DNMT1 block;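 active means average inhibition of at least 30% in the single-concentration confirmation test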
DNMT1 interf = beacon fluorescence artifact counter-screen; 1% of 2,300 active; activation (fluorescence interference), % at 10 µM; AID 602387; DNMT1 molecular beacon spectral interference counterscreen, fluorescence 485/520; shares compounds with DNMT1 block;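 active means activation of at least 30% at 10 µM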;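 further: DNMT1 catalytic domain with a HinP1I cleavage step and a FAM/dabcyl DNA beacon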
STEP conf = STEP (human) phosphatase inhibition, single concentration confirmation. shares compounds with STEP block. recombinant STEP, OMFP fluorogenic substrate, fluorescence. inhibition, % at 20 µM. 32% of 520 active. AID 623866; call rule not given here;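 further: 0% = enzyme with substrate plus DMSO and 100% = substrate without enzyme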
Numbers without * were called inactive; · = not tested or not shown.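 How the source made its calls, unless noted: active means inhibition of at least 30% at 20 µM; inactive means the rest.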

SMILES | Scp1 inh | STEP block | HKDC1 inh | SUMO1 PPI mod | LMPTP inh | DNMT1 block | Scp1 confirm | MG interference | Scp-1 Tm shift | STEP conf | others
CCN(c1ccccc1)S(=O)(=O)c1cc(C(=O)OC(C)C(=O)Nc2ccc3c(c2)OCCO3)ccc1C (centres undefined) | 81.3* | 41.2* | -1.1 | 6.3 | 23.4 | 29.2 | 63.2* | -15.6 | 7.5* | 59.2*
Cc1csc2c(=O)sc(NC(=O)c3ccc(F)cc3)nc12 | 0.4 | -0.1 | -8.7 | 4.1 | -1.9 | 7.8 | · | · | · | ·
COc1ccc(OC(C)C(=O)NC2CCCCCC2)cc1 (centres undefined) | -2.2 | -1.4 | 0.7 | -1.7 | 0.9 | -0.4 | · | · | · | ·
COC(=O)c1c(NC(=O)CN2C(=O)NC3(CCC(C)CC3)C2=O)sc2c1CCC2 (centres undefined) | 19.7 | -0.9 | -0.2 | 0.1 | 2.5 | 5.6 | · | · | · | ·
O=C(N/N=C/c1ccc(Cl)c([N+](=O)[O-])c1)c1ccc2c(c1)OCCO2 | 104.8* | 94.3* | 19.2 | 79.8* | 88.9* | 80.4* | 78.0* | -13.6 | -12.5 | 46.4* | DNMT1 confirm=8.6;DNMT1 interf=-1.8
CC1NC(=O)NC1CCCCCC(=O)Nc1ccc(F)cc1 (centres undefined) | 13.0 | -2.4 | -1.9 | 2.3 | 0.0 | 3.0 | -17.5 | -14.8 | · | ·
O=C1NC(=S)N(C(=O)c2ccc(F)cc2)/C1=C/c1cccnc1 | 95.5* | 43.1* | 3.2 | -17.7 | 18.1 | 3.8 | 55.9* | -16.7 | 3.4 | 13.7
OCCNc1nc2ccccc2nc1NCCO | -16.9 | -1.1 | -1.2 | 1.2 | -1.2 | 0.7 | · | · | · | ·
O=C(N/N=C/c1ccc(Cl)cc1)c1ccc2c(c1)OCO2 | 102.8* | 93.1* | 12.2 | 14.9 | 39.1 | 9.4 | 90.5* | -4.3 | -26.1 | 18.0
CCN(c1ccccc1)S(=O)(=O)c1cc(C(=O)OCC(=O)c2c(N)n(C)c(=O)n(C)c2=O)ccc1C | 61.9* | 45.7* | 4.4 | 19.2 | 26.3 | 92.9* | 62.6* | -18.6 | -3.8 | 70.4* | DNMT1 confirm=3.0;DNMT1 interf=0.9
COc1ccc(Nc2nc(NC(C)C)nc3ccsc23)cc1OC | · | 4.5 | · | 7.4 | 48.0 | -2.7 | · | · | · | ·
COc1c(O)cc2c(c1O)[C@@H]1OC(CO)C(O)C(O)[C@H]1OC2=O (some centres undefined) | -0.7 | -1.6 | -1.4 | 0.9 | -0.4 | -1.0 | -7.4 | -5.2 | · | ·
COc1ccc(NC(=O)CSCC(=O)NC2(C)CCS(=O)(=O)C2)cc1 (centres undefined) | -7.1 | -1.7 | -6.6 | 0.0 | 0.3 | 2.9 | · | · | · | ·
O=C(NCCc1ccccc1)C1CC(=O)N(c2ccc3c(c2)OCCO3)C1 (centres undefined) | -1.2 | 1.3 | -5.0 | 3.1 | -0.9 | -0.1 | -16.6 | -11.8 | · | ·
O=C(N/N=C/c1ccc(F)cc1)c1cc(-c2ccc3c(c2)OCO3)n[nH]1 | 55.5* | 42.2* | 12.8 | 20.7 | 26.7 | 14.4 | 34.6* | -21.0 | -21.9 | 35.7*
O=C(N/N=C\c1ccc(OC(=O)c2cccs2)cc1)c1ccc(Cl)cc1 | 96.3* | 93.9* | 17.5 | 6.1 | 93.9* | 42.8 | 81.4* | -11.7 | -23.9 | 5.6
